Reference: ChEMBL document CHEMBL2311335, “Increased hydrophobicity and estrogenic activity of simple phenols with silicon and germanium-containing substituents” (J Med Chem, 2013)
Activity calls are given as the source filed them. The calls are words filed in the database; no cut-off is given here.

Key:
[1] = Octanol-water partition coefficient, log P of the compound by HPLC analysis
MCF7 [2] = assay: Estrogenic activity in human MCF7 cells assessed as cell proliferation after 7 days by WST-8 assay; type: functional, cell-based
Summary of the method: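 Cells were seeded at 1.2 × 10³ per well in the same medium. Proliferation was read by WST-8 (2 h, absorbance at 450 nm). Viable cell number was plotted against log concentration and EC₅₀ taken from a sigmoidal fit.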

[3] = Dissociation constant, pKa of the compound
[4] = molecular target: T1, Estrogen receptor (Homo sapiens) (UniProt P03372); assay: Displacement of [3H]estradiol from human recombinant ER at 10^-8 to 10^-7 M after 14 to 18 hrs by scintillation counting analysis; details: in the assay text read “10^-8 to 10^-4 M” for “10^-8 to 10^-7 M”
T1 sequence (whole entry): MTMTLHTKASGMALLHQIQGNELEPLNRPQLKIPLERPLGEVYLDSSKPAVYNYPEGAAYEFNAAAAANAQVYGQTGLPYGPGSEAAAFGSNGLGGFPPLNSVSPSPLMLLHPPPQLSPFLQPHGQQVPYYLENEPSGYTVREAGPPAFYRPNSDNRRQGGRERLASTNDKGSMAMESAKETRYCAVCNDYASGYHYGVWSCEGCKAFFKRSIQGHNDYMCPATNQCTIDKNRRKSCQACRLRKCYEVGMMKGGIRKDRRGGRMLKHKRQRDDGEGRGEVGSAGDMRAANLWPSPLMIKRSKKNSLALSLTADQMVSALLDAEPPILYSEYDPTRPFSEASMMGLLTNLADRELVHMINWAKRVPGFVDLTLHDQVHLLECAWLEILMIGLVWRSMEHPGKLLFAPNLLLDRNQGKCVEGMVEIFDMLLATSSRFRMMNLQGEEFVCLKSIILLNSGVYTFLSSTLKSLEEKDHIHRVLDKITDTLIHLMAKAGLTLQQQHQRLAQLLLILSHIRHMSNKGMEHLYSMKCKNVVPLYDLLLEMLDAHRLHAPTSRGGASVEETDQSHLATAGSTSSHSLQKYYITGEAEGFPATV
Summary of the method: (§1)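 Recombinant human ER was diluted in binding buffer (50 mM Tris pH 7.5, 10% glycerol, 0.1 mM BHA, 10 mM mercaptoethanol, 0.5% yeast extract) to 2–4 nM. It was incubated refrigerated for 14–18 h with 10⁻⁸ M [³H]estradiol final and 10⁻⁴–10⁻⁸ M competitor in DMSO. Bound ligand was captured on hydroxylapatite for 15 min at 0 °C, washed three times with Tris pH 7.3, and counted by scintillation. Run in duplicate.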

[5] = molecular target: T1, Estrogen receptor (Homo sapiens); assay: (§2) Agonist activity at ER in human T47D-Kbluc cells at 10^-14 to 10^-7 M after 24 hrs by luciferase reporter gene assay; type: cell-based
Summary of the method: (§3)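 After 24 h at 37 °C, compounds were added at 10⁻¹⁴ to 10⁻⁷ M final in 0.1% DMSO final. After a further 24 h, Steady-Glo was added and luminescence read after 5 min.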

[6] = molecular target: T1, Estrogen receptor (Homo sapiens); assay: (§4) Displacement of [3H]estradiol from human recombinant ER after 14 to 18 hrs by scintillation counting analysis; summary of the method: as §1
MCF7 [7] = assay: Estrogenic activity in human MCF7 cells assessed as cell proliferation at 10^-12 M to 10^-6 M after 7 days by WST-8 assay relative to estradiol; type: functional
[8] = molecular target: Estrogen receptor (Homo sapiens) (UniProt P03372); assay: as §4; summary of the method: as §1; remark: listed apart in the source
[9] = molecular target: Estrogen receptor (Homo sapiens) (UniProt P03372); assay: as §2; type: cell-based; summary of the method: as §3; remark: listed apart in the source

logP [1]	EC50 (MCF7 [2]; Homo sapiens, MCF7, 168 h)	Compound	other results
5.71	–	4-Triethylgermylphenol [listing 1 of 2 here]	EC50 (MCF7 [2]; mcf7): 2.1 nM
5.03	23 nM	CCC(CC)(CC)c1ccc(O)cc1	inhibition [4]: Active; Activity [5]: Active
6.25	–	Oc1ccc(C(c2ccccc2)(c2ccccc2)c2ccccc2)cc1	Emax (MCF7 [7]; MCF7, 168 h): 16%
6.97	–	4-Triphenylgermylphenol [listing 1 of 2 here]	–
4.64	41 nM	CC[Si](C)(C)c1ccc(O)cc1	–
6.83	–	Oc1ccc([Si](c2ccccc2)(c2ccccc2)c2ccccc2)cc1	Emax (MCF7 [7]; MCF7, 168 h): 29%

The next lines start with the compound.

Compound	logP [1]	EC50 (MCF7 [2]; Homo sapiens, MCF7, 168 h)	other results
C[Si](C)(C)c1ccc(O)cc1	4.12	63 nM	pKa [3]: 10.1
CC[Si](CC)(CC)c1ccc(O)cc1	5.69	3.4 nM	inhibition [6]: Dose-dependent effect; Activity [5]: Active
CC(C)(c1ccccc1)c1ccc(O)cc1	4.31	38 nM	–
4-Trimethylgermylphenol	4.11	–	EC50 (MCF7 [2]; mcf7): 100 nM; pKa [3]: 10.2
CC(C)(C)c1ccc(O)cc1	–	870 nM	–
CCC(C)(C)c1ccc(O)cc1	4.04	190 nM	–
C[Si](C)(c1ccccc1)c1ccc(O)cc1	4.91	16 nM	–
4-Triphenylgermylphenol [listing 2 of 2 here]	–	–	Emax (MCF7 [7]): 47%
4-Triethylgermylphenol [listing 2 of 2 here]	–	–	inhibition [8]: Dose-dependent effect; Activity [9]: Active
